Experimental data published in ChEMBL document CHEMBL3272327, “Hypocholesterolemic activity of 1,3-bis(substituted phenoxy)-2-propanones” (J Med Chem, 1976).

Key:
Rattus norvegicus [1] = test: Effect on vesicular gland weight in rat at 1 mg/kg/day administered for 16 days measured 24 hrs after last drug dosage relative to total body weight (reference value: 0.10 +/- 0.04%); type: ADME, organism-based; details: in vivo
Rattus norvegicus [2] = test: Effect on DNA content in rat liver at 10 mg/kg/day administered for 16 days (reference value: 100 +/- 25%); type: ADME, organism-based; details: in vivo, 384 h
Rattus norvegicus [3] = test: Hypocholesterolemic activity in rat assessed as [14C]palmitic acid level in stomach at 10 mg/kg/day administered for 1 week measured after 22 hrs on day 7 by scintillation counting analysis (reference value: 0.65 +/- 0.46%); type: functional
Summary of the method: (§1)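 Male Sprague-Dawley rats on lab chow dosed orally once daily for 1 week at 10 mg/kg/day, suspended in 1% CMC, or given vehicle alone. On day 7, 5 μCi [1-14C]palmitic acid given orally. Killed after 22 hr; organs made into 10% water homogenates. Aliquots of 0.1 cc of homogenate, urine, blood or feces were digested and scintillation counted. Output is % of dose per tissue, N = 6.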

Rattus norvegicus [4] = test: Effect on brain weight in rat at 1 mg/kg/day administered for 16 days measured 24 hrs after last drug dosage relative to total body weight (reference value: 0.67 +/- 0.05%); type: ADME, organism-based; details: in vivo
Rattus norvegicus [5] = test: Hypocholesterolemic activity in rat assessed as [14C]cholesterol level in vas deferens at 10 mg/kg/day administered for 1 week measured after 22 hrs on day 7 by scintillation counting analysis (reference value: 0.03 +/- 0.02%); type: functional
Summary of the method: (§2)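 Male rats were dosed orally for 1 week (10 mg/kg/day) or with 1% CMC. On day 7 they received 5 μCi [4-14C]cholesterol orally and were killed after 22 hr. Organs were homogenized (10% in water); 0.1-cc aliquots of homogenate, urine, blood or feces were digested with Protosol. Samples were counted in toluene/Triton X-100 (2:1) scintillant with 0.4% PPO and 0.01% POPOP. Results are % of dose per tissue, N = 6.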

Rattus norvegicus [6] = test: Hypocholesterolemic activity in rat assessed as [14C]palmitic acid level in testes at 10 mg/kg/day administered for 1 week measured after 22 hrs on day 7 by scintillation counting analysis (reference value: 0.22 +/- 0.10%); type: functional, Testis; summary of the method: as §1
Rattus norvegicus [7] = test: Effect on glycogen content in rat liver at 10 mg/kg/day administered for 16 days (reference value: 100 +/- 24%); type: ADME, organism-based; details: in vivo, 384 h
Rattus norvegicus [8] = test: Effect on heart weight in rat at 5 mg/kg/day administered for 16 days measured 24 hrs after last drug dosage relative to total body weight (reference value: 0.37 +/- 0.04%); type: ADME, organism-based; details: in vivo
Rattus norvegicus [9] = test: Effect on brain weight in rat at 50 mg/kg/day administered for 16 days measured 24 hrs after last drug dosage relative to total body weight (reference value: 0.67 +/- 0.05%); type: ADME, organism-based; details: in vivo
Rattus norvegicus [10] = test: Hypocholesterolemic activity in [14C]palmitic acid-treated rat assessed as increase in free fatty acid accumulation in liver at 10 mg/kg/day administered for 1 week by scintillation counting analysis; type: functional
Rattus norvegicus [11] = test: Effect on spleen weight in rat at 1 mg/kg/day administered for 16 days measured 24 hrs after last drug dosage relative to total body weight (reference value: 0.55 +/- 0.12%); type: ADME, organism-based; details: in vivo
Rattus norvegicus [12] = test: Hypocholesterolemic activity in [14C]palmitic acid-treated rat assessed as decrease in 14C fatty acid incorporation into phospholipid fraction in liver at 10 mg/kg/day administered for 1 week by scintillation counting analysis; type: functional; parameters: scale not given: the % may be the effect or the level left
Rattus norvegicus [13] = test: Effect on heart weight in rat at 10 mg/kg/day administered for 16 days measured 24 hrs after last drug dosage relative to total body weight (reference value: 0.37 to 0.43%); type: ADME, organism-based; details: in vivo
Rattus norvegicus [14] = test: Hypocholesterolemic activity in rat assessed as [14C]cholesterol level in spleen at 10 mg/kg/day administered for 1 week measured after 22 hrs on day 7 by scintillation counting analysis (reference value: 1.41 +/- 1.01%); type: functional; summary of the method: as §2
Rattus norvegicus [15] = test: Effect on heart weight in rat at 50 mg/kg/day administered for 16 days measured 24 hrs after last drug dosage relative to total body weight (reference value: 0.37 +/- 0.04%); type: ADME, organism-based; details: in vivo
Rattus norvegicus [16] = test: Effect on body weight in rat at 10 mg/kg/day administered for 16 days measured on day 16 (reference value: 233 +/- 16 gms); type: ADME, organism-based; details: in vivo, 384 h
Summary of the method: (§3)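 Male Sprague-Dawley rats with chow and water ad libitum. Compound suspended in 1% CMC-water and given orally by intubation needle at 11:00 a.m., 1, 5, 10 or 50 mg/kg/day, for 16 days. Body weight (g) recorded on days 0, 7 and 16. N = 8.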

Rattus norvegicus [17] = test: Hypocholesterolemic activity in rat assessed as [14C]palmitic acid level in blood at 10 mg/kg/day administered for 1 week measured after 22 hrs on day 7 by scintillation counting analysis (reference value: 0.11 +/- 0.06%); type: functional
Rattus norvegicus [18] = test: Effect on kidney weight in rat at 10 mg/kg/day administered for 16 days measured 24 hrs after last drug dosage relative to total body weight (reference value: 0.92 to 0.96%); type: ADME, organism-based; details: in vivo
Rattus norvegicus [19] = test: Hypocholesterolemic activity in rat assessed as [14C]palmitic acid level in kidney at 10 mg/kg/day administered for 1 week measured after 22 hrs on day 7 by scintillation counting analysis (reference value: 0.68 +/- 0.16%); type: functional; summary of the method: as §1
Rattus norvegicus [20] = test: Effect on brain weight in rat at 10 mg/kg/day administered for 16 days measured 24 hrs after last drug dosage relative to total body weight (reference value: 0.67 +/- 0.05%); type: ADME, organism-based; details: in vivo
Rattus norvegicus [21] = test: Effect on kidney weight in rat at 5 mg/kg/day administered for 16 days measured 24 hrs after last drug dosage relative to total body weight (reference value: 0.92 +/- 0.04%); type: ADME, organism-based; details: in vivo
Rattus norvegicus [22] = test: Hypocholesterolemic activity in Sprague-Dawley rat assessed as serum cholesterol level at 50 mg/kg/day, po administered via intubation measured on day 4 by Liebermann-Burchard reaction (reference value: 100 +/- 7%); type: functional
Rattus norvegicus [23] = test: Effect on food intake in rat at 5 mg/kg/day measured during second week (reference value: 23.4 +/- 1.8 gms); type: ADME, organism-based; details: in vivo
Summary of the method: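 Male rats dosed orally at 1, 5, 10 or 50 mg/kg/day in 1% CMC. Average food intake in grams per rat per week measured over a 2-week period, first and second weeks reported separately. N = 8, Student's t test against the 1% CMC control.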

Rattus norvegicus [24] = test: Effect on body weight in rat at 1 mg/kg/day administered for 16 days measured on day 7 (reference value: 173 +/- 12 gms); type: ADME, organism-based; details: in vivo, 384 h; summary of the method: as §3
Rattus norvegicus [25] = test: Hypocholesterolemic activity in rat assessed as serum triglyceride level at 10 mg/kg/day administered for 8 days (reference value: 100 +/- 15%); type: functional
Summary of the method: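 Male Sprague-Dawley rats dosed orally at 10 mg/kg/day in 1% CMC. Serum triglycerides were measured with a stat pack kit after 8 days of dosing. Expressed as percent of vehicle control, N = 8; Student's t test.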

Rattus norvegicus [26] = test: Hypocholesterolemic activity in rat assessed as [14C]palmitic acid level in lung at 10 mg/kg/day administered for 1 week measured after 22 hrs on day 7 by scintillation counting analysis (reference value: 0.53 +/- 0.15%); type: functional; summary of the method: as §1
Rattus norvegicus [27] = test: Hypocholesterolemic activity in rat assessed as [14C]cholesterol level in lung at 10 mg/kg/day administered for 1 week measured after 22 hrs on day 7 by scintillation counting analysis (reference value: 1.99 +/- 1.18%); type: functional; summary of the method: as §2

Cc1ccc(OCC(=O)COc2ccc(C)cc2)cc1
Activity (Rattus norvegicus [1]): 0.19%
Activity (Rattus norvegicus [2]): 81%
Activity (Rattus norvegicus [3]): 0.48%
Activity (Rattus norvegicus [4]): 0.74%
Activity (Rattus norvegicus [5]): 0.07%
Activity (Rattus norvegicus [6]): 0.25%
Activity (Rattus norvegicus [7]): 118%
Activity (Rattus norvegicus [8]): 0.43%
Activity (Rattus norvegicus [9]): 0.83%
Activity (Rattus norvegicus [10]): 10%
Activity (Rattus norvegicus [11]): 0.43%
Activity (Rattus norvegicus [12]): 16%
Activity (Rattus norvegicus [13]): 0.38%
Activity (Rattus norvegicus [14]): 1.86%
Activity (Rattus norvegicus [15]): 0.4%
Activity (Rattus norvegicus [16]): 234 g
Activity (Rattus norvegicus [17]): 0.03%
Activity (Rattus norvegicus [18]): 0.93%
Activity (Rattus norvegicus [19]): 0.94%
Activity (Rattus norvegicus [20]): 0.71%
Activity (Rattus norvegicus [21]): 0.88%
Activity (Rattus norvegicus [22]): 86%
Activity (Rattus norvegicus [23]): 28.8 g
Activity (Rattus norvegicus [24]): 166 g
Activity (Rattus norvegicus [25]): 70%
Activity (Rattus norvegicus [26]): 0.5%
Activity (Rattus norvegicus [27]): 2.45%
